Measured values gathered from unrelated publications.
Protocols differ between the studies behind these lines.
Target: Dual specificity tyrosine-phosphorylation-regulated kinase 1A (DYRK1A, Homo sapiens, UniProt Q13627)
Method: competition with immobilised ligand

Compound | read-out | tested at | remaining binding
COc1ccc2c(c1)O[C@@H](c1ccc(OC)c(OC)c1)C[C@H]2NC(=O)C1(c2ccc3c(c2)OC(F)(F)O3)CC1 | cell-free assay | 1 µM | 80%
Cc1cnc(Nc2ccc(C(=O)N3CCC(N4CCCC4)CC3)cc2)nc1-c1cc2ccccc2s1 | binding | 1 µM | 19%
O=C(O)[C@H]1[C@H](Cn2nnc3ccccc3c2=O)CC[C@@H]1C(=O)c1ccc(OCCC2CCOCC2)cc1 | cell-free assay | 1 µM | 85%
O=C(NCC1CCOCC1)c1n[nH]cc1NC(=O)c1c(F)cccc1F | binding | 1 µM | 0.4%
COc1cnc(Nc2cccc(S(N)(=O)=O)c2)nc1N1CCN(c2ccccc2)CC1 | binding | 1 µM | 76%
COC(=O)Nc1nc2ccc(C(=O)c3ccccc3)cc2[nH]1 | cell-free assay | 10 µM | 34%
C=CC(=O)N1CCC(C(=O)NCC(=O)N2CCN(c3nc(-c4cnc(N)nc4C(F)F)nc(N4CCOCC4)n3)CC2)CC1 | binding | 1 µM | 94%
CSc1cccnc1N1CCN(Cc2nc3ccccc3[nH]2)CC1 | cell-free assay | 1 µM | 79%
c1cncc(-c2cccc(Nc3nccc(NC4CCCCC4)n3)c2)c1 | binding | 10 µM | 26%
O=C(c1ccc(Nc2nccc(-c3cc4ccccc4s3)n2)cc1)N1CCC(N2CCCC2)CC1 | binding | 1 µM | 68%
COc1ncc2cc3ccccc3nc2c1C#N | cell-free assay | 5 µM | 74%
Cc1noc([C@H]2C[C@@H](c3ccc(C(F)(F)F)cc3)CN(C(=O)N3CCS(=O)(=O)C3)C2)n1 | cell-free assay | 1 µM | 100%
O=C(NCCCN1CCOCC1)c1ccc(Nc2ncc(Cl)c(-c3ccc(Cl)s3)n2)cc1 | binding | 1 µM | 0.5%
